Screening data deposited in PubChem by several laboratories.
In the library only some 2.1% were active in any assay of this set; here they are far more common.
PKA-R2B act = activators of human PKA-R2B complex; AID 504700; activation, % at 11.4 µM; P22694+P31323; 340,000 tested, 0.079% active; PKA-R2B holoenzyme dissociation, Cy5-IP20 fluorescence polarization; R2B truncated from residue 108, S112A mutant; 0% DMSO only, 100% 113 µM cGMP;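 active = activation above a cutoff set at the mean over all compounds plus 3 SD, cut at about 18% in these data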;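 also: higher means more holoenzyme dissociation and a rise in polarization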
Target sequence (P31323 whole entry, looked up, other chains not shown, the tested form may be a part): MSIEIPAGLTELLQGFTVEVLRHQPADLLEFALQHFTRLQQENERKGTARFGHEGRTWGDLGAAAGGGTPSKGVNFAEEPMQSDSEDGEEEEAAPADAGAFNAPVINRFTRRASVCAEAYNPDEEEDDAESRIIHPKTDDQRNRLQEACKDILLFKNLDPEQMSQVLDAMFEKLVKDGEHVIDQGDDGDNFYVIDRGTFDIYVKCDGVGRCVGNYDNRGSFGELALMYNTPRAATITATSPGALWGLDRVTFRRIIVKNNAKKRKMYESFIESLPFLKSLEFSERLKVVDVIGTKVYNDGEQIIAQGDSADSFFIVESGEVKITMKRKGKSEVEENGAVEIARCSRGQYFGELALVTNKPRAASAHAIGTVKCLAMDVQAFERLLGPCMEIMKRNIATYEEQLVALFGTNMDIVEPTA
SR-BI DiI inh = inhibitors of mouse SR-BI mediated HDL lipid uptake; Q61009; ldlA[mSR-BI] CHO cells, DiI-HDL uptake fluorescence, 3 h; inhibition, % at 12.5 µM; 320,000 tested, 0.96% active; AID 488896;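 active = mean replicate inhibition of at least 70% and a set share of replicates each scoring 70 or more; inconclusive = meets just one of the two criteria; inactive = fails both criteria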
CDK5 p35 inh = CDK5/p35 (human) kinase inhibition | 330,000 tested, 0.01% active | AID 488839 | Q00535+Q15078 | inhibition, % at 10 µM | Recombinant CDK5/p35, ADP-Glo luminescence, 60 min;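 active = highest replicate inhibition of at least 50% and at least 75% of replicates reaching 50%; inconclusive = only one of the two criteria met; inactive = both criteria failed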
dFosB act-1 = enhances mouse delta FosB homodimer DNA binding; P13346; purified delta FosB, TAMRA-CDK5 oligo fluorescence polarization; percent of positive-control signal above neutral wells; activation, % at 25 µM; 340,000 tested, 0.99% active; AID 493131;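 active = mean activation above about 17%, with every replicate also reaching it, limit read from the data, passing the limit was not always enough; inconclusive = only one of the two conditions met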
PKA-R1A activ = activates the PKA-R1A holoenzyme complex | P00514+P68181 | PKA-R1A dissociation, Cy5-IP20 fluorescence polarization; scaled: DMSO 0%, 113 µM cGMP 100% | activation, % at 11.4 µM | 340,000 tested, 0.083% active;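 active = percent activation above the mean of all tested compounds plus 3 SD, cut at about 19% in these data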;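 also: higher means more PKAc released from R1A so a rise in polarization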
SR-BI DiI-HDL act = activators of SR-BI mediated HDL lipid uptake | AID 504775 | activation, % at 12.5 µM | CHO ldlA[mSR-BI] cells, DiI-HDL uptake fluorescence, 3 h; 100 = double the neutral-control signal | 320,000 tested, 0.096% active;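 active = mean replicate activation of at least 60% and every replicate at or above 60%; inconclusive = mean or all-replicate condition met, but not both; inactive = mean below 60% and not all replicates reaching 60%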
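Test system: SR-BI-overexpressing, LDLR-lacking CHO cells. Measured by: DiI fluorescence, bottom read. Medium: Ham's F12 with 0.5% BSA, HEPES 25 mM, pH 7.4. Timing: 3 h uptake period with compound, 37 °C.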
dFosB act-2 = delta FosB (mouse) homodimer activation; shares compounds with dFosB act-1; purified delta FosB, TAMRA-CDK5 oligo fluorescence polarization; normalised: neutral wells 0, positive control 100; activation, % at 24.9 µM; 2,400 tested, under 10 active;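 active = highest replicate activation at or above 34% and every replicate reaching that threshold; inconclusive = meets only one of the two criteria; inactive = meets neither criterion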;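 also: higher polarization means more probe DNA bound by delta FosB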
Hits are given with their value; - = inactive; ? = inconclusive; . = no result shown.

SMILES	PKA-R2B act	SR-BI DiI inh	CDK5 p35 inh	dFosB act-1	PKA-R1A activ	SR-BI DiI-HDL act	dFosB act-2
CCCCN(CC)CCNC(=S)Nc1ccc2nc(N3CCN(C)CC3)cc(C)c2c1	-	-	-	21	-	-	-
CCOc1ccc(-c2nnc3ccc(SCC(=O)Nc4nc5ccc(C)cc5s4)nn23)cc1	-	-	-	42	-	-	-
C=C(c1ccccc1O)n1ccnc1	-	-	-	-	-	-	.
Cc1ccc(S(=O)(=O)N2C(=O)CCC2C(=O)O/N=C(\N)c2cccc([N+](=O)[O-])c2)cc1 (configuration not stated)	-	-	-	-	-	.	.
COc1ccc(/C=N/NC(=O)CCSc2nc3ccccc3s2)cc1OC	-	-	-	-	-	-	.
O=C(Cn1cc(C(F)(F)F)cc(Cl)c1=O)NCc1ccc(Cl)cc1Cl	-	-	-	46	-	-	-
O=C(CN1C(=O)NC(Cc2c[nH]c3ccccc23)C1=O)Nc1ccc(F)cc1F (configuration not stated)	-	-	-	-	-	-	.
Cc1cc(NC(=O)c2ccc(Br)c([N+](=O)[O-])c2)no1	-	-	-	46	-	-	-
O=C(NCCC1=CCCCC1)C1CCC(CNc2nc(=S)[nH]c3ccccc23)CC1 (configuration not stated)	-	-	-	23	-	-	-
COc1ccc(CNC(=O)c2ccc(CS(=O)(=O)c3ccc(Br)cc3)o2)cc1	-	-	-	-	-	-	.
Cc1cccc(NC(=O)NNC(=O)COc2ccc([N+](=O)[O-])cc2)c1C	-	-	-	31	-	-	-
CC(=O)Nc1ccc(S(=O)(=O)N(C)CC(=O)OCC(=O)N2CCCC2=O)cc1	-	-	-	-	-	-	.
CCC(=O)NC(=S)Nc1ccc(NC(=O)c2cc3ccccc3o2)c(OC)c1	.	-	-	66.9	.	-	-
CCCc1cc(=O)oc2cc(OCC(=O)NCCc3c[nH]c4ccccc34)ccc12	-	-	-	-	-	-	.
O=C(COC(=O)c1cc(=O)[nH]c2ccccc12)Nc1nc(-c2ccc(F)cc2)cs1	-	.	-	41	-	.	-
O=C(Nc1ccc(-n2ccc(C(F)(F)F)n2)cc1)Nc1cccc(Cl)c1	-	-	-	28.7	-	-	-
CCc1nnc(NC(=O)CSc2ccc(-c3nc4ccccc4[nH]3)cn2)s1	-	-	-	48.4	-	-	-
COc1ccc(-c2nnc(SCC(=O)c3cc(C)n(Cc4cccs4)c3C)o2)cc1	-	-	-	43	-	-	-
O=C(Nc1cccnc1)c1cccc(-c2cc3ccccc3oc2=O)c1	-	-	-	46	-	-	-
Nc1nonc1-c1nc2ccccc2n1CC(=O)N/N=C\c1ccc(-c2ccc(Cl)cc2)o1	-	-	-	34.7	-	-	-
CCOc1ccc(NC(=O)c2ccc(NC(=O)Cc3n[nH]c(=O)c4ccccc34)cc2)cc1	-	-	-	111	-	-	-
NS(=O)(=O)c1ccc(CCNC(=O)COC(=O)/C=C/c2ccc(Cl)cc2)cc1	-	-	-	21.4	-	-	-
Cc1nc([N+](=O)[O-])cn1CC(=O)Nc1ccc([N+](=O)[O-])cc1	-	-	-	-	-	-	.
CCOc1ccc(NC(=O)c2cn(-c3ccc(OCC)cc3)c(=O)c3cc(OC)c(OC)cc23)cc1	-	-	-	20.5	-	-	-
O=C(NC1CCCc2ccccc21)c1ccccc1OC(F)F (configuration not stated)	-	-	-	-	-	-	.
SMILES	PKA-R2B act	SR-BI DiI inh	CDK5 p35 inh	dFosB act-1	PKA-R1A activ	SR-BI DiI-HDL act	dFosB act-2
Nc1nonc1-n1nnc(C(=O)N/N=C/c2cccc(Cl)c2)c1-c1ccc2c(c1)OCO2	-	-	-	72.3	-	-	-
C#CCOCCOCCOCCNc1nc(N2CCN(C(=O)[C@H](CCCCN)n3cc(C(N)[C@H](C)CC)nn3)CC2)nc(N2CCN(C(=O)[C@H](CCC(=O)O)n3cc(C(N)[C@H](C)CC)nn3)CC2)n1 (some centres not stated)	-	-	-	-	-	-	.
O=S(=O)(c1ccc2c(c1)OCO2)N1CCN(c2nnnn2-c2ccccc2)CC1	-	-	-	25	-	-	-
Cc1ccc2sc(N(CCN(C)C)C(=O)c3ccc4ccccc4c3)nc2c1C	-	-	.	39.3	-	-	-
Cc1nc(NC(=O)/C=C/c2ccccc2)sc1C(=O)Nc1ccc(Cl)cc1	-	-	-	31	-	-	-
CCN(CC)C(=O)c1ccc2c(=O)n(Cc3ccc4c(c3)OCO4)c(=S)[nH]c2c1	-	-	-	-	-	-	.
CN(C)c1ccc(N=C/C=C2/N(C)c3ccccc3C2(C)C)cc1	-	-	-	-	-	-	.
O=C(COC(=O)c1cccnc1SCC(=O)NCc1ccccc1)NCc1ccccc1	-	-	-	-	-	-	.
CC(C)C[C@@H](CN1CCCC1CN1C(=S)NC[C@@H]1Cc1ccc(O)cc1)N1C[C@H](Cc2ccccc2)N(CCc2ccccc2)C1=S (some centres not stated)	-	-	-	61	-	-	-
CCOc1ccc(NC(=O)N[C@@H](CCSC)C(=O)OC)cc1	-	-	-	-	-	-	.
O=C(COC(=O)/C=C/c1ccc(Cl)cc1)Nc1ccc2[nH]c(=O)[nH]c2c1	-	-	-	21.5	-	-	-
O=C(Nc1ccc(-c2nc3cccnc3s2)cc1)c1ccco1	-	-	-	-	-	-	.
COC(=O)c1cn(CC(=O)Nc2ccc(OC)cc2)c2ccccc12	-	-	-	-	-	-	.
CC(C)OP(=O)(OC(C)C)/C(C=O)=N\Nc1ccc([N+](=O)[O-])cc1	-	.	-	-	-	.	.
COc1ccc(/C=C2\SC(=O)N(CC(=O)Nc3cccnc3)C2=O)cc1OC	-	-	-	-	-	-	.
O=C(/C=C/c1ccc(Cl)cc1)Nc1nccs1	-	-	-	23	-	-	-
COc1ccc(S(=O)(=O)Nc2ccccn2)cc1C(=O)Nc1ccccc1	-	-	-	-	-	-	.
